Experimental data as given in ChEMBL document CHEMBL4513216, “Probing the Open Global Health Chemical Diversity Library for Multistage-Active Starting Points for Next-Generation Antimalarials” (ACS Infect Dis, 2020).

Experiment: Toxicity liver stage against HepG2, at 10uM
Type: cell-based
Set-up: test concentration 10 uM, cell line HepG2-A16-CD81EGFP
Details: human, HepG2-A16-CD81EGFP cells; read-out: INHIBITION
In short: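 Uninfected HepG2-A16-CD81EGFP cells, 3 × 10^3 per well, 1536-well, plated on prespotted compound at 10 μM final, parasite-free screening media added to match infected plates; puromycin 10 μM positive, DMSO 0.5% negative; run in parallel with 48 h PbLuc assay at 37 °C, 5% CO2; viability by CellTiter-Glo luminescence, normalized to controls.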

Structure (SMILES) | cytotoxicity at 10 µM [%]
Cc1ccc(CN2CC[C@H](c3nc4cccc(C(N)=O)c4[nH]3)C2)cc1 | 35.1
CCOC(=O)[C@H]1[C@@H](O)C(=O)N(C)C12CCN(C(=O)c1ccccc1)CC2 | -6.53
CCOc1ccc(S(=O)(=O)N(CCOC)Cc2ccncc2)cc1F | 52.2
CNC(=O)[C@@H]1CC[C@@H]2[C@@H](CCN2C(=O)N(C)C)O1 | 13.2
OCCOCc1n[nH]c2c1CN(Cc1cccs1)C2 | 6.65
Cc1nc(C(=O)N2C[C@@H]3CN(S(C)(=O)=O)CCO[C@@H]3C2)cs1 | 1.98
O=C(c1ccco1)N1CC[C@H]2[C@H]1CCN2S(=O)(=O)C1CC1 | 9.22
O=C1CC2(CCN(Cc3cccs3)C2)CN1c1cccc(F)c1 (stereo unspecified) | -148
CCOCC1CN(C(=O)C2CCOCC2)Cc2cnn(C)c21 (stereo unspecified) | -1.05
O=C1CNc2ncnc(N3CCN(c4ccccc4F)CC3)c2N1 | 7.69
Cc1nn(C)cc1-c1cc(C(F)(F)F)nc(NC2CCCCC2)n1 | 6.9
Nc1cc(-c2c[nH]nc2C2CCCCN2C(=O)C2CCCC2)ccn1 (stereo unspecified) | 12
O=C(C1CC1)N1C[C@H]2CCCN(S(=O)(=O)c3ccc4c(c3)CCC4)[C@H]2C1 | 8.52
Cn1ncc2ccc(C3CCCN(C(=O)Cc4cccs4)C3)nc21 (stereo unspecified) | 10
Cc1cc(-c2cnc(N3CCCCCC3)nc2-c2cccnc2C)on1 | -8.75
Cc1ocnc1C(=O)N1CC[C@@H](O)[C@@H](O)[C@H](N2CCC(F)(F)CC2)C1 | 4.86
CC1CCCN(Cc2c(C3CCOCC3)[nH]c3ncccc23)C1 (stereo unspecified) | -2.03
Cc1ccccc1-n1cnc(Cl)c1CO | 8.48
Cc1cccn2cc(CC(=O)N(CCN(C)C)CC3CCCO3)nc12 (stereo unspecified) | 0.462
CS(=O)(=O)CCN1CCSCC1c1ccc(Cl)cc1 (stereo unspecified) | -24.3
COCCCNC(=O)CN(C)C(C)c1nc(C(C)C)no1 (stereo unspecified) | 8.24
Cc1cc(C)c(C#N)c(NCCn2cnnc2C(C)C)n1 | 10.2
COc1ccc(CN2CCn3cccc3C2C)cc1F (stereo unspecified) | -2.63

Structure (SMILES) | cytotoxicity at 10 µM [%]
Cc1cc(C2CCCN(Cc3cccnc3)C2)n[nH]1 (stereo unspecified) | 9
Cc1nnc(CN2CCN(Cc3nccn3C)CC2)n1C | -2.4
CC1CN(Cc2cccc(CN)c2)CCO1 (stereo unspecified) | -8.99
O=C1NCCCCC1NC(=O)N1CCCc2cc(F)ccc21 (stereo unspecified) | -4.53
CC(C)Cn1ncc(C(=O)NS(=O)(=O)C2CCCC2)c1C1CC1 | -9.97
NC(=O)CN1CCN(CC2CC2)c2ccccc21 | 3.92
CS(=O)(=O)NCC1CCCCN1C(=O)c1ccsc1 (stereo unspecified) | 0.555
Cn1c(C2CCCN2C(=O)CN2CSCC2=O)nc2ccccc21 (stereo unspecified) | 7.81
Clc1cncc(NCc2cccc(OCCN3CCOCC3)c2)n1 | 9.71
O=C(O)c1ncccc1OCC(F)(F)F | -8.76
COc1ccc(CCNC(=O)C(C)Nc2ccc(C)c(C)c2)cc1 (stereo unspecified) | 2.7
OCCOc1ccc(NCc2cccnc2)cn1 | 1.04
COc1ccc(-n2cnnc2SCC(=O)N(C)C(C)C)cn1 | 16.7
CCOCc1cccc(NC(=O)C2COCCO2)c1 (stereo unspecified) | 3.96
CN1CCN(Cc2ccccc2CNC(=O)c2cc(Br)ccc2F)CC1 | 6.37
CN(Cc1cccs1)C(=O)CN1CCCCC1Cn1cncn1 (stereo unspecified) | 8.97
Cc1cc(N2CCC(N(C)Cc3cccnc3)C2=O)n(C)n1 (stereo unspecified) | -9.98
Cc1n[nH]c(SCC(=O)NC(c2ccccn2)C(C)C)n1 (stereo unspecified) | -2.62
Cc1cc(C2CCCN2C(=O)CN(C)Cc2ccccc2)no1 (stereo unspecified) | 5.1
c1cnn(CC2CCCN2c2ncnc3c2CCC3)c1 (stereo unspecified) | 41.2
CCC(C(=O)Nc1ccc(-c2nc(C)n[nH]2)cc1)N1CCCC1=O (stereo unspecified) | -44.8
O=C(CNc1ccc(OC2CCOC2)cc1)NCc1cccs1 (stereo unspecified) | 3.43
CN1CCOC(C(=O)Nc2ccc3[nH]nnc3c2)C1 (stereo unspecified) | 6.77

Structure (SMILES) | cytotoxicity at 10 µM [%]
CC(=O)N1CCc2nc(-c3ccccc3)nc(NC(C)C)c2CC1 | -119
Cc1nc([C@H]2C[C@@H]3CCN(Cc4ccc5c(c4)OCO5)C[C@H]3O2)no1 | -110
O=c1[nH][nH]cc1-c1ccnc(NCCc2cccnc2)n1 | -8.86
CC(=O)Nc1nc2c(s1)C(C)(C)Nc1ccccc1S2 | -7.08
CN(C)CCN1CCN(C)c2nc(-c3ccccc3)ncc2C1=O | -11.6
CC(C)(C)Nc1nc(-c2cccnc2)c(-c2ccnc(NCCO)n2)s1 | -5.64
c1cc2c(c(-c3cc(N4CCOCC4)ncn3)c1)CCNC2 | -22.5
COc1cccc(N2CCN(Cc3nccn3C(C)C)CC2=O)c1 | 1.85
Cc1cc(-c2nn(C)c(Cl)c2CN2CCN(C)C(C(=O)O)C2)no1 (stereo unspecified) | -0.0938
CSc1ccc(CN(C(=O)c2cc[nH]n2)C2CC2)cc1 | -44.4
Cc1ccc(C(=O)NCC2CCN(Cc3ccccc3C#N)C2)cn1 (stereo unspecified) | 1.48
Cc1ccccc1C1CCN(CCn2cc(-c3cccc(O)c3)nn2)C1 (stereo unspecified) | 18.2
Cn1cc(CN2CCCC(CCc3ccc(F)cc3)C2)cn1 (stereo unspecified) | -12.6
O=C(CCC(F)(F)F)N1CCCC2(CCC(=O)N(CC3CC3)C2)C1 (stereo unspecified) | 7.4
Cc1cccc(-c2nc(N)nc3c2CN(C(=O)c2cc(C)n[nH]2)C3C)c1 (stereo unspecified) | 4.58
Cc1cc(N2CCCN(C(=O)Cc3cccnc3)CC2)ccn1 | 2.5
Nc1nc2c(c(N3CCCC(OCc4ccccn4)C3)n1)CCNCC2 (stereo unspecified) | -11.4
Cc1nnc(SCCCNc2cc(C3CC3)ncn2)s1 | 19.8
Cc1cc(NCCN2CCNC2=O)nc2cc3c(cc12)CCC3 | 2.97
c1cn(CCc2c[nH]cn2)c(-c2cc(CN3CCCC3)cs2)n1 | -1.45
CN(C)S(=O)(=O)NC1CCCc2c1cnn2-c1ccc(C(C)(C)C)cc1 (stereo unspecified) | 42.5
N#Cc1ccc(N2CCCC(CO)(CCOc3ccccc3)C2)nc1 (stereo unspecified) | 17.4
CCS(=O)(=O)c1ncc(CN2CCSCC2)n1CCc1ccccc1 | -1.95

Structure (SMILES) | cytotoxicity at 10 µM [%]
O=C1CC2(CCN(Cc3ccc4cccc(O)c4n3)CC2)CN1 | -15.3
CN(Cc1nc(C2CC2)no1)C(=O)c1cccc(CC2CCNCC2)c1 | 2.74
COc1cccc(-c2n[nH]cc2-c2nc(CC3CCN(C)CC3)no2)c1 | -9.98
CCN(CCO)C[C@@H]1CN(C(=O)c2ccc(C)s2)C[C@@H]1CO | 12.1
Cc1cccc(NCc2nn(C)c(=O)[nH]2)c1 | 2.6
Cn1ccnc1C1CCN(C(=O)COCC(F)(F)C(F)F)CC1 | -45.2
O=C1c2cc(Br)cc(Br)c2OCC1(CN1CCCC1)CN1CCCC1 | -7.83
Cc1cc(-c2cnn(CCNC(=O)C3CC3)c2C2CC2)on1 | 11.7
COc1ccc(CNC(C)Cn2cccn2)cc1F (stereo unspecified) | -0.544
CN1CCN(C2CCN(Cc3nc(-c4ccoc4)no3)CC2)C1=O | -2.83
CCN(CC)CCn1c(NC(=O)c2scnc2C)nc2ccccc21 | -27.5
CN(Cc1ccc2c(c1)OCCO2)Cc1nc2c(cnn2C)c(=O)[nH]1 | -4.45
CCc1ccc(C(CNC(=O)c2c(C)noc2C)N(C)C)cc1 (stereo unspecified) | -7.83
CCc1nnc2n1CCN(CC(=O)N1CCc3ccccc3C1)C2 | -7.83
O=C(CCNC(=O)c1ccoc1)Nc1ccc(F)cc1F | -6.44
CNC(=O)CN1CCCC(Cc2ccccc2OC)C1 (stereo unspecified) | -8.53
Cc1cc(CN2CCN(c3ccc4nncn4n3)C(C)C2)no1 (stereo unspecified) | -4.66
CNC(=O)c1ccc(C(=O)N2CCCC2c2cnn(C)c2)cn1 (stereo unspecified) | -6.41
Cc1noc(NC(=O)c2ccc(C)c(F)c2)n1 | -10.1
CCNC(=O)c1ccc(CNCc2c(C)nn(C)c2N(C)C)cc1 | 1.71
CN(CCc1ccccc1)Cc1c(C2CCNCC2)[nH]c2ncccc12 | 55.5
O=C(CN(C1=NCCCCC1)c1ccc(Cl)cc1)c1ccccc1 | 12.2
CCCN1CC[C@@H]2OC[C@H](C(=O)Nc3cccnc3)C[C@@H]2C1 | 5.7

Structure (SMILES) | cytotoxicity at 10 µM [%]
Cc1noc2nc(C3CCN(CC4CCCCC4)CC3)cc(C(F)F)c12 | -0.335
CN1CCC2(CC1)CC(NC(=O)c1csnn1)c1ccccc1O2 (stereo unspecified) | -95.4
Cc1ccc(CN2CC[C@H]3[C@H]2CCN3S(C)(=O)=O)s1 | 2.38
CN(Cc1ccncc1)C1COC2(CCN(Cc3ccco3)CC2)C1 (stereo unspecified) | -77.9
NCC(=O)N1CCCC1c1nccnc1Nc1ncccn1 (stereo unspecified) | -2.42
O=C(c1cnccn1)N1CCN2C[C@H](OCc3ccccc3F)C[C@H]2C1 | -2.16
NC(=O)CC1CC2(CCNCC2)c2cc(F)ccc21 (stereo unspecified) | -107
CCN1C(=O)CCC12CCCN(Cc1nccs1)CC2 (stereo unspecified) | -0.413
COc1cc(CNCc2ccnc(N3CCCC3)c2)cc(OC)c1 | 8.8
O=C(CC1CC1)N1CC[C@H]2[C@@H]1CCC(=O)N2c1cccnc1 | 3.06
Cn1nccc1-c1ncc2c(c1C(=O)O)CCN(Cc1ccccc1)C2 | 9.97
CN1CCN(Cc2ccncc2)C(=O)C12CCN(c1nccs1)CC2 | -2.82
O=C(c1cccnc1)N1CCC2(CCN(C(=O)c3ccco3)CC2)C1 | -91.6
c1cnn(Cc2cnc3n2CCN(CC2CCCCC2)C3)c1 | -78.8
CCC(=O)N1CCC2(CC1)C(c1cccnc1)CC(=O)N2CCOC (stereo unspecified) | -94.1
O=C1NC2(CCN(Cc3cccs3)CC2)CC1c1ccncc1 (stereo unspecified) | 1.2
COCC(=O)N1CCCC(c2cc(C(F)F)n3ncnc3n2)C1 (stereo unspecified) | -8.43
Cc1cc(C)cc(NC(=O)Nc2c(O)c3ccccc3oc2=O)c1 | 9.24
CN(C)C(=O)CN1C[C@H]2CC[C@@H](C1)N(Cc1ccccc1OCCO)C2 | 8.79
